The test system of series [1] is sarcoma osteogenic (Saos-2) cells. As to the kind of experiment: Cell viability of Saos-2 cells treated with precursors. Type of series: cell-based, human. Conditions: for concentration at which Saos-2 cells are inhibited: Fig. 4A and Fig. S6; for inhibitory activity at pH 8.0: hydrolysis of ester bond (Fig. S8). Put shortly: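 Saos-2 osteosarcoma cells, which overexpress alkaline phosphatase, were exposed to a range of test compound (phosphorylated peptide precursor) concentrations for 48 h. Viability was plotted as log-dose response curves, and IC90 was taken at 48 h. Human marrow stromal HS-5 cells served as the normal-cell comparison.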

A short description of series [2]: Hydrogelation assay of self-assembly in water upon ALP addition. The series is classed as physicochemical. Particulars: 1 mM, pH 7.4, ALP 3U/mL. Put shortly: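 Self-assembly was screened by hydrogelation: the test compound at 1 mM in water, pH 7.4, was given alkaline phosphatase at 3 U/mL. The resulting state (gel, suspension or increased viscosity) was judged by eye. Nanostructures formed under the same conditions were imaged by TEM after 24 h.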

In series [3] the test system is Saos-2 cells. As to the kind of experiment: Saos-2 cell viability with co-incubated ALP inhibitors or cell death inhibitors. The series is classed as cell-based, human. Particulars: 48h; for effect of pan-caspase inhibitor zVAD-fmk on death of treated Saos-2 cells: 1p 20 μM, 2p 50 μM, 3p 20 μM, zVAD-fmk 45 μM; for effect of L-Phe on viability of treated Saos-2 cells / effect of levamisole on viability of treated Saos-2 cells: 1p 50 μM, 3p 50 μM, 2p 200 μM; for effect of L-Phe on viability of treated Saos-2 cells: L-Phe 1 mM; for effect of levamisole on viability of treated Saos-2 cells: levamisole 1 mM; for effect of necroptosis inhibitor Nec-1 on death of treated Saos-2 cells: Nec-1 50 μM. In short, it runs like this: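 Saos-2 cells were treated for 48 h with test compound plus an inhibitor. ALP inhibitors were levamisole 1 mM (tissue-nonspecific ALP) or L-phenylalanine 1 mM (placental ALP), with test compound at 50 or 200 µM. Death-pathway inhibitors were pan-caspase zVAD-fmk 45 µM or Nec-1 50 µM. Read-out was cell viability.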

A short description of series [4]: Static light scattering. Type of series: physicochemical. Conditions: pH7.4 PBS buffer, before ALP. In short, it runs like this: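 Static light scattering was measured on test compound solutions (12.5–50 µM) in pH 7.4 PBS, before and 24 h after adding alkaline phosphatase (2 U/mL). Scattering angle was 30 degrees; read-out was scattered intensity.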
Series [5] has as its system sarcoma osteogenic (Saos-2) cells. Conditions: read-out: IC50 of carboplatin; 72 h; cited from earlier work.

Some results are limits rather than exact numbers.

The text below walks through data of publication PMC4855835 (Chemical communications (Cambridge, England), 2016).

What is called IC50 is the midpoint of a concentration-inhibition curve.

Turning to `O=C(Cc1ccc2ccccc2c1)N[C@H](Cc1ccccc1)C(=O)N[C@H](Cc1ccccc1)C(=O)N[C@H](Cc1ccc(OP(=O)(O)O)cc1)C(=O)O` [4p], the “concentration at which Saos-2 cells are inhibited” value in series [1] is on record as “about 500 μM”. The “state of the solution after addition of ALP” value (“state of the solution” for short) in series [2] is given as “becomes more viscous”.

Regarding `COC(=O)[C@@H](Cc1ccc(OP(=O)(O)O)cc1)NC(=O)[C@@H](Cc1ccccc1)NC(=O)[C@@H](Cc1ccccc1)NC(=O)Cc1ccc2ccccc2c1` [3p], in series [1], the “concentration at which Saos-2 cells are inhibited” value was at least 50 µM and the “inhibitory activity at pH 8.0” value is on record as “decreases”. For the same compound, the “state of the solution” value in series [2] is recorded as “forms a suspension”. Besides, in series [3], the “effect of pan-caspase inhibitor zVAD-fmk on death of treated Saos-2 cells” value (shortened to “effect of pan-caspase inhibitor zVAD-fmk”) is “only slightly protects”, the “effect of L-Phe on viability of treated Saos-2 cells” value (“effect of L-Phe” below) is reported as “unable to rescue the cells”, the “effect of levamisole on viability of treated Saos-2 cells” value (“effect of levamisole” for short) is listed as “increases the cell viability” and the “effect of necroptosis inhibitor Nec-1 on death of treated Saos-2 cells” value was “significantly protects”.

With `CNC(=O)[C@@H](Cc1ccc(OP(=O)(O)O)cc1)NC(=O)[C@@H](Cc1ccccc1)NC(=O)[C@@H](Cc1ccccc1)NC(=O)Cc1ccc2ccccc2c1` [1p], in series [1], the “concentration at which Saos-2 cells are inhibited” value was at least 50 µM and the “inhibitory activity at pH 8.0” value was “remains”. Further, the “state of the solution” value in series [2] is on record as “turns into a hydrogel”. Besides, in series [3], the “effect of pan-caspase inhibitor zVAD-fmk” value is “only slightly protects”, the “effect of L-Phe” value was “unable to rescue the cells”, the “effect of levamisole” value is “increases the cell viability” and the “effect of necroptosis inhibitor Nec-1 on death of treated Saos-2 cells” value is listed as “significantly protects”. In series [4], the “aggregation behaviour by SLS at 50 μM” value is on record as “starts to aggregates”.

Take `NNC(=O)[C@@H](Cc1ccc(OP(=O)(O)O)cc1)NC(=O)[C@@H](Cc1ccccc1)NC(=O)[C@@H](Cc1ccccc1)NC(=O)Cc1ccc2ccccc2c1` [2p]: in series [1], the “concentration at which Saos-2 cells are inhibited” value was at least 50 µM. In addition, the “state of the solution” value in series [2] was “turns into a hydrogel”. Also, in series [3], the “effect of pan-caspase inhibitor zVAD-fmk” value is reported as “only slightly protects”, the “effect of L-Phe” value is listed as “unable to rescue the cells”, the “effect of levamisole” value was “increases the cell viability” and the “effect of necroptosis inhibitor Nec-1 on death of treated Saos-2 cells” value is “significantly protects”.

For `N.N.O=C([O-])C1(C(=O)[O-])CCC1.[Pt+2]` [carboplatin], the IC50 in series [5] is 198 µM.
